The values below come from BindingDB's records for doi:10.1021/acs.jmedchem.8b00653 (Aix-Marseille University, 2018).

Structures are written as SMILES.

The target of the assay is Bromodomain-containing protein 4 (Homo sapiens, UniProt O60885). Briefly: Inhibition of TEV cleavage site-fused-GST tagged BRD4(BD1) (unknown origin) using SGRGK(Ac)CGK(Ac)-GLGK(Ac)GGAK(Ac)RHRKVG-peptide after 3 hrs by HTRF assay. Put shortly:
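GST-BRD4(BD1) purified on glutathione resin and by size exclusion; tetra-acetylated H4 peptide as ligand. Buffer 50 mM HEPES pH 7.5, 400 mM KF, 0.1% BSA, 0.5% DMSO final; 3 h at room temperature.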

Consider `CCn1cnc2c1c(=O)[nH]c(=O)n2Cc1ccc(CNS(=O)(=O)c2ccc3c(c2)CCCC(=O)N3)cc1`, for which the IC50 turned out to be 251 nM.

What is called IC50 is the midpoint of a concentration-inhibition curve. Low readings indicate greater potency in that assay, high ones weaker potency in that assay.
